35 compounds from ChEMBL document CHEMBL4406829, “Synthesis and in vitro evaluation of piperazinyl-ureido sulfamates as steroid sulfatase inhibitors” (Eur J Med Chem, 2019) can be followed below.

In experiment [1] the target is T1, Steryl-sulfatase (Homo sapiens) (UniProt P08842).
T1 sequence (whole entry): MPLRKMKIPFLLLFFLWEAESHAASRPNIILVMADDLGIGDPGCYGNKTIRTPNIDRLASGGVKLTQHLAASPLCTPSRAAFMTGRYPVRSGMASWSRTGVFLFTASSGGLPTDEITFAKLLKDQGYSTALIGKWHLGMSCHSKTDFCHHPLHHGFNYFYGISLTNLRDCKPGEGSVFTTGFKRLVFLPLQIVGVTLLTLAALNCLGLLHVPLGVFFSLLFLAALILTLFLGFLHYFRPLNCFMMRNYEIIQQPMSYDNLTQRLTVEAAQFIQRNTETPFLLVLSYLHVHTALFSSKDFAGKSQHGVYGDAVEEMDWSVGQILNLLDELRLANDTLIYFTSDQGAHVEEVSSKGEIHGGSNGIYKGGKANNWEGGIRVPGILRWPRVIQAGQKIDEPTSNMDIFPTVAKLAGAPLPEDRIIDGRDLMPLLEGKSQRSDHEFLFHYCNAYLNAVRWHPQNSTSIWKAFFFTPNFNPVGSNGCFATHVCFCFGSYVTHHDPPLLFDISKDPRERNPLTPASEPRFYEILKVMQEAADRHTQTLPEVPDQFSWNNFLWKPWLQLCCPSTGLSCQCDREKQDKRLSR
Put plainly: Inhibition of steroid sulfatase in human JEG3 cell lysates assessed as residual activity at 10 uM using [3H] E1S as substrate after 1 hr by scintillation spectrometry analysis relative to control; values are per cent of control. The settings on record: Lysate.

In a further experiment the target is T2, Steryl-sulfatase (Homo sapiens, UniProt P08842).
T2 sequence (P08842 whole entry): T1 sequence (whole entry)
Put plainly: Inhibition of steroid sulfatase in human JEG3 cell using [3H] E1S as substrate after 1 hr by scintillation spectrometry analysis. A digest of the protocol: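 JEG-3 (human placental choriocarcinoma) lysate at 125 μg protein/mL incubated 1 h with inhibitor (0.001–10 μM) and [3H]E1S adjusted to 20 μM with unlabelled E1S. Estrone product was extracted with toluene, and [14C]E1 was used to correct for losses. Read-out was 3H/14C scintillation counting. IC50 from activity with and without inhibitor; mean ± S.D., n = 3.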

One may read the residual activity as the signal under treatment as a percentage of the control signal. As to `COc1ccc(N2CCN(C(=O)Nc3ccc(OS(N)(=O)=O)cc3)CC2)cc1`, in experiment [1], the residual activity stood at 37%.
`CCCCCCCCCCN1CCN(C(=O)Nc2ccc(OS(N)(=O)=O)cc2Cl)CC1`: the residual activity in experiment [1] is 102%.
The same measure, in the same setting: the value for `Cc1ccccc1N1CCN(C(=O)Nc2ccc(OS(N)(=O)=O)cc2)CC1` was 47.9%; that for `CCCCCCCCCCN1CCN(C(=O)Nc2ccc(OS(N)(=O)=O)c(Cl)c2)CC1` was 25.4%.
By IC50 is commonly meant the midpoint of a concentration-inhibition curve. A high value points to lower potency. At Steryl-sulfatase, `CCCCCCCCN1CCN(C(=O)Nc2ccc(OS(N)(=O)=O)c(F)c2)CC1` registered an IC50 of 8.8 nM. For the same compound, in experiment [1], the residual activity came to 11.4%.
Regarding `NS(=O)(=O)Oc1ccc(NC(=O)N2CCN(c3ccc(Cl)cc3)CC2)cc1F`, at Steryl-sulfatase, the midpoint of inhibition, the IC50, lay at 5.1 nM. For the same compound, in experiment [1], the residual activity was 7.1%.
As to `NS(=O)(=O)Oc1ccc(NC(=O)N2CCN(c3ccc(Cl)cc3)CC2)c(F)c1`, the residual activity in experiment [1] was 108%.
On to `NS(=O)(=O)Oc1ccc(NC(=O)N2CCN(c3nccc(-c4cc5ccccc5o4)n3)CC2)cc1`, for which the IC50 at Steryl-sulfatase worked out at 139 nM. In experiment [1], the residual activity is 4.7%.
As to `COc1ccc(-c2ccnc(N3CCN(C(=O)Nc4ccc(OS(N)(=O)=O)cc4)CC3)n2)cc1`, the residual activity in experiment [1] turned out to be 7.9%.
For the compound `Cc1cccc(N2CCN(C(=O)Nc3ccc(OS(N)(=O)=O)cc3)CC2)c1`, in experiment [1], the residual activity amounted to 10.4%.
`NS(=O)(=O)Oc1ccc(NC(=O)N2CCN(c3ccc(Cl)c(Cl)c3)CC2)cc1` showed an IC50 at Steryl-sulfatase of 1230 nM. In addition, the residual activity in experiment [1] amounted to 23%.
As to `CCCCCCCCCCN1CCN(C(=O)Nc2ccc(OS(N)(=O)=O)c(F)c2)CC1`, the residual activity in experiment [1] came to 15.2%.
At Steryl-sulfatase, `CCCCCCCCN1CCN(C(=O)Nc2ccc(OS(N)(=O)=O)c(Cl)c2)CC1` came in with an IC50 of 18.9 nM. In addition, in experiment [1], the residual activity came to 13.9%.
Take `NS(=O)(=O)Oc1ccc(NC(=O)N2CCN(Cc3ccccc3)CC2)cc1`: in experiment [1], the residual activity is 18.7%.
On Steryl-sulfatase, `Cc1cccc(N2CCN(C(=O)Nc3ccc(OS(N)(=O)=O)cc3)CC2)c1C` had an IC50 of 66 nM. Also, the residual activity in experiment [1] is 5.9%.
Take `NS(=O)(=O)Oc1ccc(NC(=O)N2CCN(c3nccc(-c4ccccc4)n3)CC2)cc1`: the residual activity in experiment [1] was determined as 65.9%.
On Steryl-sulfatase, `CCCCCCCN1CCN(C(=O)Nc2ccc(OS(N)(=O)=O)cc2)CC1` registered an IC50 of 1690 nM. Besides, in experiment [1], the residual activity was 27.7%.
In turn, `NS(=O)(=O)Oc1ccc(NC(=O)N2CCN(c3ccc(Cl)cc3)CC2)cc1` gave an IC50 against Steryl-sulfatase of 94 nM. The residual activity in experiment [1] was 14.9%.
Regarding `COc1ccc(-c2ccnc(N3CCN(C(=O)Nc4ccc(OS(N)(=O)=O)cc4)CC3)n2)cc1OC`, in experiment [1], the residual activity amounted to 60.7%.
Consider `CCCCCCCCN1CCN(C(=O)Nc2ccc(OS(N)(=O)=O)cc2Cl)CC1`, for which, in experiment [1], the residual activity is 71.6%.
Consider `COc1cc(-c2ccnc(N3CCN(C(=O)Nc4ccc(OS(N)(=O)=O)cc4)CC3)n2)cc(OC)c1OC`, for which the residual activity in experiment [1] came out at 19%.
For `NS(=O)(=O)Oc1ccc(NC(=O)N2CCN(c3nccc(-c4cccc(Br)c4)n3)CC2)cc1`, in experiment [1], the residual activity worked out at 39.4%.
Turning to `NS(=O)(=O)Oc1ccc(NC(=O)N2CCN(c3ccc(F)cc3)CC2)cc1`, the residual activity in experiment [1] came to 93.5%.
`CCCCCCCCCCN1CCN(C(=O)Nc2ccc(OS(N)(=O)=O)cc2)CC1` returned an IC50 against Steryl-sulfatase of 33.2 nM. Further, the residual activity in experiment [1] is 3.5%.
For the compound `CCCCCCCCN1CCN(C(=O)Nc2ccc(OS(N)(=O)=O)cc2F)CC1`, the residual activity in experiment [1] came to 29.6%.
Turning to `COc1cccc(N2CCN(C(=O)Nc3ccc(OS(N)(=O)=O)cc3)CC2)c1`, the residual activity in experiment [1] came to 26.3%.
`Cc1cccc(N2CCN(C(=O)Nc3ccc(OS(N)(=O)=O)c(Cl)c3)CC2)c1C` yielded an IC50 at Steryl-sulfatase of 17 nM. The residual activity in experiment [1] is 15.1%.
`NS(=O)(=O)Oc1ccc(NC(=O)N2CCN(c3ccc(Cl)cc3)CC2)cc1Cl`: the residual activity in experiment [1] turned out to be 110%.
Regarding `CCCCCCCCCCN1CCN(C(=O)Nc2ccc(OS(N)(=O)=O)cc2F)CC1`, the residual activity in experiment [1] amounted to 7.8%.
As for `NS(=O)(=O)Oc1ccc(NC(=O)N2CCN(c3nccc(-c4cccc(C(F)(F)F)c4)n3)CC2)cc1`, in experiment [1], the residual activity worked out at 44.3%.
Still for that read-out and setting: the value for `NS(=O)(=O)Oc1ccc(NC(=O)N2CCN(c3ccccc3)CC2)cc1` was 16.9%.
Consider `Cc1cccc(-c2ccnc(N3CCN(C(=O)Nc4ccc(OS(N)(=O)=O)cc4)CC3)n2)c1`, for which the residual activity in experiment [1] is 26.7%.
`Cc1cccc(N2CCN(C(=O)Nc3ccc(OS(N)(=O)=O)cc3F)CC2)c1C`: in experiment [1], the residual activity was found to be 109%.
Consider `NS(=O)(=O)Oc1ccc(NC(=O)N2CCN(Cc3cc4ccccc4o3)CC2)cc1`, for which the residual activity in experiment [1] is 20.2%.
On Steryl-sulfatase, `CCCCCCCCN1CCN(C(=O)Nc2ccc(OS(N)(=O)=O)cc2)CC1` came in with an IC50 of 43.7 nM. Also, the residual activity in experiment [1] came to 12.4%.
